According to ChEMBL document CHEMBL1151445, “Molecular epidemiology and mechanisms of carbapenem resistance in Pseudomonas aeruginosa isolates from Spanish hospitals” (2007):
Values after ≈ are worked out from the molar mass of the structure shown.

Legend:
Pseudomonas aeruginosa [1] = test: Antimicrobial activity against Pseudomonas aeruginosa PAO1 by E-test; assay type: functional
Pseudomonas aeruginosa [2] = test: Antimicrobial activity against carbapenem-resistant Pseudomonas aeruginosa clinical isolate
Pseudomonas aeruginosa [3] = test: Antimicrobial activity against carbapenem-resistant Pseudomonas aeruginosa clinical isolate assessed as resistant isolates; assay type: functional
Pseudomonas aeruginosa [4] = test: Antimicrobial activity against Pseudomonas aeruginosa PAO1 harboring pV2GY3 with blaVIM-2 and aac(6)'-32 by E-test; assay type: functional
Outline: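 Plasmid DNA from clinical strain GY3 was electroporated into PAO1. Transformants were selected on Luria-Bertani agar with 8 μg imipenem/ml and checked with MBL Etest strips and PCR for the MBL gene. MICs for the transformant were determined by Etest.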

Pseudomonas aeruginosa [5] = test: Antimicrobial activity against Pseudomonas aeruginosa GY3 producing blaVIM-2 by E-test; assay type: functional
Pseudomonas aeruginosa [6] = test: Antimicrobial activity against carbapenem-resistant Pseudomonas aeruginosa clinical isolate; assay type: functional
Pseudomonas aeruginosa [7] = test: Antimicrobial activity against carbapenem-susceptible Pseudomonas aeruginosa clinical isolate assessed as resistant isolates; assay type: functional
Escherichia coli [8] = test: Antimicrobial activity against Escherichia coli XL1-Blue harboring pGTAAC-32 with cloned aac(6)'-32 by E-test
Escherichia coli [9] = test: Antimicrobial activity against Escherichia coli XL1-Blue by E-test; assay type: functional

Compound | MIC (Pseudomonas aeruginosa [1]) [µg/mL] | MIC (Pseudomonas aeruginosa [2]) [µg/mL] | Activity (Pseudomonas aeruginosa [3]) [%] | MIC (Pseudomonas aeruginosa [4]) [µg/mL] | MIC (Pseudomonas aeruginosa [5]) [µg/mL] | MIC (Pseudomonas aeruginosa [6]) [µg/mL] | Activity (Pseudomonas aeruginosa [7]) [%] | MIC (Escherichia coli [8]) [µg/mL] | MIC (Escherichia coli [9]) [µg/mL]
C[C@@H](O)[C@H]1C(=O)N2C(C(=O)O)=C(S[C@@H]3CN[C@H](C(=O)N(C)C)C3)[C@H](C)[C@H]12 [MEROPENEM] | 0.38 (≈ 0.991 µM) | 8 (≈ 20.9 µM) | 68 | 16 (≈ 41.7 µM) | 16 (≈ 41.7 µM) | 8 (≈ 20.9 µM) | – | – | –
C[C@H]1[C@H](NC(=O)/C(=N\OC(C)(C)C(=O)O)c2csc(N)n2)C(=O)N1S(=O)(=O)O [AZTREONAM] | – | – | – | 2 (≈ 4.59 µM) | 2 (≈ 4.59 µM) | – | – | – | –
CC1(C)S[C@@H]2[C@H](NC(=O)[C@H](C(=O)O)c3ccsc3)C(=O)N2[C@H]1C(=O)O [TICARCILLIN] | 12 (≈ 31.2 µM) | – | 34 | > 256 | > 256 | – | 11 | – | –
CC(C)(O/N=C(\C(=O)N[C@@H]1C(=O)N2C(C(=O)[O-])=C(C[n+]3ccccc3)CS[C@H]12)c1csc(N)n1)C(=O)O [CEFTAZIDIME] | 1.5 (≈ 2.74 µM) | – | 46 | 24 (≈ 43.9 µM) | 16 (≈ 29.3 µM) | – | 11 | – | –
NC[C@H]1O[C@H](O[C@H]2[C@H](O)[C@@H](O[C@H]3O[C@H](CO)[C@@H](O)[C@H](N)[C@H]3O)[C@H](N)C[C@@H]2N)[C@H](N)C[C@@H]1O [TOBRAMYCIN] | 0.75 (≈ 1.6 µM) | – | 44 | 64 (≈ 137 µM) | > 256 | – | 9 | 6 (≈ 12.8 µM) | 0.38 (≈ 0.813 µM)
C[C@@H](O)[C@H]1C(=O)N2C(C(=O)O)=C(SCCNC=N)C[C@H]12 [IMIPENEM ANHYDROUS] | 2 (≈ 6.68 µM) | – | 95 | > 32 | > 32 | – | – | – | –
CO/N=C(\C(=O)N[C@@H]1C(=O)N2C(C(=O)[O-])=C(C[N+]3(C)CCCC3)CS[C@H]12)c1csc(N)n1 | 1.5 (≈ 3.12 µM) | – | – | 16 (≈ 33.3 µM) | 16 (≈ 33.3 µM) | – | – | – | –
CC1COc2c(N3CCN(C)CC3)c(F)cc3c(=O)c(C(=O)O)cn1c23 (stereo not drawn) [OFLOXACIN] | – | – | 68 | – | – | – | 32 | – | –
CCN1CCN(C(=O)N[C@@H](C(=O)N[C@@H]2C(=O)N3[C@@H]2SC(C)(C)[C@@H]3C(=O)O)c2ccccc2)C(=O)C1=O [PIPERACILLIN] | 2 (≈ 3.86 µM) | – | 28 | 16 (≈ 30.9 µM) | 16 (≈ 30.9 µM) | – | 9 | – | –
GENTAMICIN | 2 | – | 59 | 16 | 32 | – | 26 | – | 0.19
NCC[C@H](O)C(=O)N[C@@H]1C[C@H](N)[C@@H](O[C@H]2O[C@H](CN)[C@@H](O)[C@H](O)[C@H]2O)[C@H](O)[C@H]1O[C@H]1O[C@H](CO)[C@@H](O)[C@H](N)[C@H]1O [AMIKACIN] | 3 (≈ 5.12 µM) | – | 19 | 48 (≈ 82 µM) | 64 (≈ 109 µM) | – | 9 | 1.5 (≈ 2.56 µM) | 0.75 (≈ 1.28 µM)
O=C(O)c1cn(C2CC2)c2cc(N3CCNCC3)c(F)cc2c1=O [CIPROFLOXACIN] | – | – | – | – | > 32 | – | – | – | –
